ChEMBL document CHEMBL4819017 (Eur J Med Chem, 2021)
Values belong to the molecule of their own block, whether it stands above or below them.

Tests used:
[1] = target: Serine/threonine-protein kinase mTOR (Homo sapiens, UniProt P42345); experiment: Inhibition of recombinant human GST tagged mTOR (1360 to 2549 residues) expressed in baculovirus expression system measured by LanthaScreen assay
Outline: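 mTOR inhibition measured by LanthaScreen assay; IC50 values average two independent experiments.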

[2] = target: Voltage-gated inwardly rectifying potassium channel KCNH2 (Homo sapiens, UniProt Q12809); experiment: Inhibition of human ERG by fluorescence polarization assay
Sequence of Voltage-gated inwardly rectifying potassium channel KCNH2 (Q12809 whole entry): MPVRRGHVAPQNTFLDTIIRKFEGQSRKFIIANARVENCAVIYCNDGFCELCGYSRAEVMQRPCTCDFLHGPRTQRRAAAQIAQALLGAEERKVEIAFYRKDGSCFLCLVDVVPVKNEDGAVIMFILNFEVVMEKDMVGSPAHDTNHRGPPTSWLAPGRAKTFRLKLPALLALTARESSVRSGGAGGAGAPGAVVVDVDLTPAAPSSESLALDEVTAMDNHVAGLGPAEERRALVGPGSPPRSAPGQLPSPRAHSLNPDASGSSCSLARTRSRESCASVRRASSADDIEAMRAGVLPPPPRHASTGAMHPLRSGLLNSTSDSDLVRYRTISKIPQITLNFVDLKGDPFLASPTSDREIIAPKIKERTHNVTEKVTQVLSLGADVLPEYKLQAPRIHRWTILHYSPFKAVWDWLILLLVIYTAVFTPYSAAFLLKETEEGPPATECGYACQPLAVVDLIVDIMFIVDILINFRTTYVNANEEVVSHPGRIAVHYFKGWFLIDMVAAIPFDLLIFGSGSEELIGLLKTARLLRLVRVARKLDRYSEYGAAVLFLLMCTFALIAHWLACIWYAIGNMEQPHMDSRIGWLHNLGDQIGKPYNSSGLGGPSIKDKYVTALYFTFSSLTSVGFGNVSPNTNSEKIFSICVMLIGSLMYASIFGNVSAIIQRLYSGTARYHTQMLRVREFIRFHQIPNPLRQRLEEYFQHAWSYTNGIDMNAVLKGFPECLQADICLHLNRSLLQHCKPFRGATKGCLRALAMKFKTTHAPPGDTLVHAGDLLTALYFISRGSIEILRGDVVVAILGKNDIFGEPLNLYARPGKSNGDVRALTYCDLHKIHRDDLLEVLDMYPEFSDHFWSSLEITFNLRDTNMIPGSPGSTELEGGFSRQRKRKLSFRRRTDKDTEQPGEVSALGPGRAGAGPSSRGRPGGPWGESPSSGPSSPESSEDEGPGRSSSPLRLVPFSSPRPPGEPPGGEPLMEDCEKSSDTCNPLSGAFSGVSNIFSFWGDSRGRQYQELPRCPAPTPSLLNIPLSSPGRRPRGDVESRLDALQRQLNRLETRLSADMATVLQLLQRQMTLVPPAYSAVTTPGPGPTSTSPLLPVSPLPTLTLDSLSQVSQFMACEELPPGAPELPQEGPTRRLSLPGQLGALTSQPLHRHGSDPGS
Outline: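 Predictor h-ERG membrane preparations (sonicated) incubated with test compound dilutions and fluorescent tracer (working 4X tracer at 4 nM) at room temperature for ≥1 h. Read-out by fluorescence polarization, ex 530/25, em 590/35.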

[3] = species on record: Homo sapiens; experiment: Selectivity ratio of IC50 for recombinant human GST tagged mTOR (1360 to 2549 residues) expressed in baculovirus expression system to IC50 for human full length p110alpha (1 to 1068 residues) expressed in baculovirus-infected Sf21 cells
Outline: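 mTOR activity measured by LanthaScreen assay. PI3K-α activity measured by ADP Hunter Plus (ADP accumulation, fluorescence ex 544/em 580 nm), normalized to no-compound control and fitted to a sigmoid dose-response curve. IC50s are the average of two independent experiments. Ratio is mTOR IC50 over PI3K-α IC50.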

[4] = target: Phosphatidylinositol 4,5-bisphosphate 3-kinase catalytic subunit alpha isoform (Homo sapiens, UniProt P42336); experiment: Inhibition of human full length p110alpha (1 to 1068 residues) expressed in baculovirus-infected Sf21 cells by ADP-Hunter Plus assay
Sequence of Phosphatidylinositol 4,5-bisphosphate 3-kinase catalytic subunit alpha isoform (P42336 whole entry, the tested form may be a part, canonical isoform): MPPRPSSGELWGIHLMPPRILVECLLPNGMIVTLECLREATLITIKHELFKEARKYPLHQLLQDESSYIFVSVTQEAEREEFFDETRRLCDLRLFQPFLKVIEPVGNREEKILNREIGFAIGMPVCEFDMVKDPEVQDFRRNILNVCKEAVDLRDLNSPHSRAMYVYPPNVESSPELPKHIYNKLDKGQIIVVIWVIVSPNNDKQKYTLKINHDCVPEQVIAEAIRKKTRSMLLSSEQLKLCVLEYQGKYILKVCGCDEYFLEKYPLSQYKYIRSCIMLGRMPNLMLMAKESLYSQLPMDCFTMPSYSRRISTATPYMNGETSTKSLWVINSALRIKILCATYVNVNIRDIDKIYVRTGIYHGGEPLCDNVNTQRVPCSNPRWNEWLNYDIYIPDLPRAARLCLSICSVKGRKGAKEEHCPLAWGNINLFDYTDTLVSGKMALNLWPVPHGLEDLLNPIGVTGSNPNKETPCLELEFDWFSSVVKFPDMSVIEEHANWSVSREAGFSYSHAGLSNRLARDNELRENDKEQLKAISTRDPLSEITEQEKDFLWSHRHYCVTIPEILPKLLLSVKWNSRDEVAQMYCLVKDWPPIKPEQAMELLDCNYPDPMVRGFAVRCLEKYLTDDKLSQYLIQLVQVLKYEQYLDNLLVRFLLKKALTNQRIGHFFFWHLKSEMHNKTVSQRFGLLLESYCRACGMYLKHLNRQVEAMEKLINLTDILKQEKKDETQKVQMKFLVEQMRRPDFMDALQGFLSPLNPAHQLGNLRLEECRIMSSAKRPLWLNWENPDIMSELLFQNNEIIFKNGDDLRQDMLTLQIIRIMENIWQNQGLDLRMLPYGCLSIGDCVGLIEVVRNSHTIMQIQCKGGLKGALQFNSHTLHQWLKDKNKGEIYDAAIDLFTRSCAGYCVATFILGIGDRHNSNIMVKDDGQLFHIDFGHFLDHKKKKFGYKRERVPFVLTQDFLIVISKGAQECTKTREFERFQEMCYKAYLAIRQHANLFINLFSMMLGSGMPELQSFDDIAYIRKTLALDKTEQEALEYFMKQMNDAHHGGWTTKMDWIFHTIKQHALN

[5] = Inhibition of PI3K/mTOR in human U2OS cells assessed as inhibition of AKT1 phosphorylation at Ser473 residue by C-ELISA; type: cell-based
Outline: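 U2OS osteosarcoma cells grown in 0.1% FBS and serum-stimulated. Endogenous phospho-AKT1 Ser473 quantified by cell-based ELISA with chemiluminescent substrate. Signal plotted against inhibitor concentration and fitted to a sigmoid dose-response curve.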

[6] = Oral bioavailability in BALB/c mouse at 10 mg/kg measured for 8 hrs; type: ADME, organism-based; conditions: in vivo
Outline: (§1)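 BALB/c mice dosed I.V. or P.O. at the stated dose; plasma levels followed for 8 h. Parameters from noncompartmental analysis: AUC (h.ng/ml), T1/2 (h), Cl (L/h/Kg), Vd (L/Kg), Cmax (ng/ml), Tmax (h).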

[7] = Metabolic stability in human liver microsomes assessed as parent compound remaining in presence of NADPH regenerating system at 0.5 uM measured after 15 mins by LC-MS/MS analysis; type: ADME, Microsome; conditions: read-out: Stabilty
Outline: (§2)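 Human, mouse or rat liver microsomes at 0.5 mg/ml protein with compound at 0.5 µM and NADPH-regenerating system, 37 °C with shaking. Control wells contain 0.1 M potassium phosphate instead of the regenerating system. Reaction stopped with acetonitrile/0.1% formic acid, centrifuged, supernatant analyzed by LC-MS/MS. Result is percent parent compound remaining.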

[8] = Cmax in BALB/c mouse at 10 mg/kg, po measured for 8 hrs; type: ADME, organism-based; design: route oral, dose 10 mg/kg, time 8 hrs; conditions: in vivo; outline: as §1
[9] = Half life in BALB/c mouse at 5 mg/kg, iv measured for 8 hrs; type: ADME, organism-based; conditions: in vivo; outline: as §1
[10] = target: Cytochrome P450 2D6 (Homo sapiens, UniProt P10635); experiment: Inhibition of CYP2D6 (unknown origin) using Luciferin-ME-EG as substrate at 10 uM preincubated with enzyme and substrate for 5 mins followed by addition of NADPH regeneration system and measured after 60 mins by luminescence method; type: ADME
Sequence of Cytochrome P450 2D6 (P10635 whole entry): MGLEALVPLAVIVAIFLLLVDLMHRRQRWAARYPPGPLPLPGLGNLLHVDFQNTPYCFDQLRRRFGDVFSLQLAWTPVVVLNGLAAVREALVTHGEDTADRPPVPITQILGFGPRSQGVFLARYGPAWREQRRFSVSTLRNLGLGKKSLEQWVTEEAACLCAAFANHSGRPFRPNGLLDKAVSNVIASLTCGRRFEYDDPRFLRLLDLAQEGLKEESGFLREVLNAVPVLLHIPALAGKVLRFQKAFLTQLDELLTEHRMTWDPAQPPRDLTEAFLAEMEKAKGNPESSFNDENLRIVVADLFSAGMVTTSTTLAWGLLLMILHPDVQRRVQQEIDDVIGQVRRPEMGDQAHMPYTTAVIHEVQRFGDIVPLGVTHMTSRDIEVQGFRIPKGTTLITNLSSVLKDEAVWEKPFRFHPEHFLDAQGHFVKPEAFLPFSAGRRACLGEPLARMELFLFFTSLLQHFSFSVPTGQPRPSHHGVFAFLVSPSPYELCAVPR
Outline: (§3)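 P450-Glo luminescence assays with these substrates: Luciferin-ME (CYP1A2), Luciferin-PPXE (CYP3A4), Luciferin-H (CYP2C9), LuciferinH-EG (CYP2C19), Luciferin-ME-EG (CYP2D6). Compounds run in 1/3 serial dilutions from 10 µM in 0.5% DMSO with enzyme and substrate. After 5 min preincubation, NADPH regeneration reagent added; 60 min at 37 °C, then detection reagent for 30 min. Background subtracted.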

[11] = Tmax in BALB/c mouse at 10 mg/kg, po measured for 8 hrs; type: ADME, organism-based; conditions: in vivo
Outline: (§4)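 Dosing in BALB-C mice intravenously or orally, with plasma sampled over 8 h. Parameters (AUC, T1/2, Cl, Vd, Cmax, Tmax) come from a noncompartmental model. Units: AUC h.ng/ml, Vd L/Kg, Cmax ng/ml, Tmax h.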

[12] = target: Cytochrome P450 3A4 (Homo sapiens, UniProt P08684); experiment: Inhibition of CYP3A4 (unknown origin) using Luciferin-PPXE as substrate at 10 uM preincubated with enzyme and substrate for 5 mins followed by addition of NADPH regeneration system and measured after 60 mins by luminescence method; type: ADME; outline: as §3
Sequence of Cytochrome P450 3A4 (P08684 whole entry): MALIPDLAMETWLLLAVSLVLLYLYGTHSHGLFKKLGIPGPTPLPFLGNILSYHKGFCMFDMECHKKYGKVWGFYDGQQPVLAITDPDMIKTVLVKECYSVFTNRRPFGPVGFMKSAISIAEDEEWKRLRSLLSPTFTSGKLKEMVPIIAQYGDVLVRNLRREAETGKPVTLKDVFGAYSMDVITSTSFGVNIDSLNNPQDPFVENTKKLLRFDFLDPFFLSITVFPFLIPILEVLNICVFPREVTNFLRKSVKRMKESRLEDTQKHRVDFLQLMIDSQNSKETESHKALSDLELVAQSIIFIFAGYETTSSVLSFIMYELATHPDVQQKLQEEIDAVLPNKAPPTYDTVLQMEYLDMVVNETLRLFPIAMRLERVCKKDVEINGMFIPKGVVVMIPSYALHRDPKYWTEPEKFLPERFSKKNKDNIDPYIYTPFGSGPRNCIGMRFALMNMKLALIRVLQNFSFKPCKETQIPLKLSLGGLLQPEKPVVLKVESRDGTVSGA

[13] = target: Cytochrome P450 2C19 (Homo sapiens, UniProt P33261); experiment: Inhibition of CYP2C19 (unknown origin) using LuciferinH-EG as substrate at 10 uM preincubated with enzyme and substrate for 5 mins followed by addition of NADPH regeneration system and measured after 60 mins by luminescence method; type: ADME; outline: as §3
Sequence of Cytochrome P450 2C19 (P33261 whole entry): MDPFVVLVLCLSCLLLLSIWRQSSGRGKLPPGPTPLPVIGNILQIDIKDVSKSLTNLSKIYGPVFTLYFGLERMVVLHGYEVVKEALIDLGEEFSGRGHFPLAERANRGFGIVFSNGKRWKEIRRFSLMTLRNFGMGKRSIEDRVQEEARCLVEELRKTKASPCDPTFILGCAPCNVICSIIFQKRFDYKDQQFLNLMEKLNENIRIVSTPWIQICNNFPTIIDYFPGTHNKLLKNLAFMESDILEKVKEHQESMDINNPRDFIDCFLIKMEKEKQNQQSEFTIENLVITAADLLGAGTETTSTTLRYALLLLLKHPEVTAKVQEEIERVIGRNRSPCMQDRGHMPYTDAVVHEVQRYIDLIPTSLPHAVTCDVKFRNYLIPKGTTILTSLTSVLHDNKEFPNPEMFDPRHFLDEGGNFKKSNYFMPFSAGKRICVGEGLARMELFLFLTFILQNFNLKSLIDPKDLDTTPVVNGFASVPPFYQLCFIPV

[14] = Clearance in BALB/c mouse at 5 mg/kg, iv measured for 8 hrs; type: ADME, organism-based; conditions: in vivo; outline: as §1
[15] = AUC (infinity) in BALB/c mouse at 5 mg/kg, iv measured for 8 hrs; type: ADME, organism-based; design: route intravenous, dose 5 mg/kg, time 8 hrs; conditions: in vivo; outline: as §1
[16] = Plasma concentration in BALB/c mouse at 10 mg/kg, po measured for 8 hrs; type: ADME, organism-based; outline: as §4
[17] = Half life in BALB/c mouse at 10 mg/kg, po measured for 8 hrs; type: ADME, organism-based; conditions: in vivo; outline: as §1
[18] = Volume of distribution in BALB/c mouse at 5 mg/kg, iv measured for 8 hrs; type: ADME, organism-based; conditions: in vivo; outline: as §4
[19] = AUC(infinity) in BALB/c mouse at 10 mg/kg, po measured for 8 hrs; type: ADME, organism-based; design: route oral, time 8 hrs, dose 10 mg/kg; conditions: in vivo; outline: as §1
[20] = Metabolic stability in rat liver microsomes assessed as parent compound remaining in presence of NADPH regenerating system at 0.5 uM measured after 15 mins by LC-MS/MS analysis; type: ADME, Microsome; conditions: read-out: Stabilty; outline: as §2
[21] = target: Cytochrome P450 2C9 (Homo sapiens, UniProt P11712); experiment: Inhibition of CYP2C9 (unknown origin) using Luciferin-H as substrate at 10 uM preincubated with enzyme and substrate for 5 mins followed by addition of NADPH regeneration system and measured after 60 mins by luminescence method; type: ADME; outline: as §3
Sequence of Cytochrome P450 2C9 (P11712 whole entry): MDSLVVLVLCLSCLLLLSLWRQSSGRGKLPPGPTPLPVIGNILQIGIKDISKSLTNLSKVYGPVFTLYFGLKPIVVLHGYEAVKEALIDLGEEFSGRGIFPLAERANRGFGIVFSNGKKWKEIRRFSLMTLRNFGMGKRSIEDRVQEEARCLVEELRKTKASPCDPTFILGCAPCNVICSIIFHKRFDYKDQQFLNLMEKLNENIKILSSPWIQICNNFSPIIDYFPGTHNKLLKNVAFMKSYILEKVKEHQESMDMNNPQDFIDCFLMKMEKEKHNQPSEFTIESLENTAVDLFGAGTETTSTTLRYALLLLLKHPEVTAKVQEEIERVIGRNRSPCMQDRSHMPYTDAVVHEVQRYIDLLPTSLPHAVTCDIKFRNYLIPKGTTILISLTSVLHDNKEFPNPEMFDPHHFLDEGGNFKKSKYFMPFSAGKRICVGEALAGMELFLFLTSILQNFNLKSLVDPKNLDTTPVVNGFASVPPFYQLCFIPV

[22] = Metabolic stability in mouse liver microsomes assessed as parent compound remaining in presence of NADPH regenerating system at 0.5 uM measured after 15 mins by LC-MS/MS analysis; type: ADME, Microsome; conditions: read-out: Stabilty; outline: as §2
[23] = target: T1, Cytochrome P450 1A2 (Homo sapiens, UniProt P05177); experiment: Inhibition of CYP1A2 (unknown origin) using Luciferin-ME as substrate at 10 uM preincubated with enzyme and substrate for 5 mins followed by addition of NADPH regeneration system and measured after 60 mins by luminescence method; type: ADME; outline: as §3
T1 sequence (P05177 whole entry): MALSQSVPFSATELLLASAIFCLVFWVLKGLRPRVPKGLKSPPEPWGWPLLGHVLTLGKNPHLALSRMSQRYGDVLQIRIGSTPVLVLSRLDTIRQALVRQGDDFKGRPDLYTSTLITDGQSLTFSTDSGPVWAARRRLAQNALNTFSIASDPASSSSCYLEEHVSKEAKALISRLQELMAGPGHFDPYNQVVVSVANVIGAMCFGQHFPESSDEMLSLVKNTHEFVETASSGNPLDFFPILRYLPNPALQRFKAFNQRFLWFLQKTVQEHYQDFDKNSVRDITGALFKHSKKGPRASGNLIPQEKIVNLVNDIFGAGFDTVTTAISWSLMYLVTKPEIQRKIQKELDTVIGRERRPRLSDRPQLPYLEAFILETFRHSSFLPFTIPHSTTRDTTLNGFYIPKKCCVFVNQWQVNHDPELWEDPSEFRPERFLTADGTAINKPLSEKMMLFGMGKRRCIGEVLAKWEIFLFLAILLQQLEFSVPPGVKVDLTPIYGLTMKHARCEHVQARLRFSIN

IC50 [1]: 16.5 nM
SMILES: COc1ncc2cc1NS(=O)(=O)c1cccc(c1)C(=O)NCCn1cc(cn1)-c1ncnc3ccc-2cc13

IC50 [1]: 67.6 nM
SMILES: COc1ncc2cc1NS(=O)(=O)c1cccc(c1)C(=O)NCc1cncc(c1)-c1cnn3ccc-2nc13

IC50 [1]: 5790 nM
SMILES: COc1ncc2cc1NS(=O)(=O)c1cccc(c1)C(=O)NCCn1cc(cn1)-c1cnc3ccc-2cn13
IC50 [2]: > 30000 nM

IC50 [1]: > 10000 nM
IC50 [4]: 445 nM
SMILES: COc1ncc2cc1NS(=O)(=O)c1cccc(c1)C(=O)NCc1cccc(c1)-c1cnn3ccc-2nc13
Ratio IC50 [3]: > 22
IC50 [2]: > 30000 nM

IC50 [1]: 63.8 nM
SMILES: COc1ncc2cc1NS(=O)(=O)c1cc(c(F)cc1F)C(=O)NCc1cccc(c1)-c1ccnc3ccc-2cc13

IC50 [1]: > 10000 nM
SMILES: COc1ncc2cc1NS(=O)(=O)c1cccc(c1)C(=O)NCc1cccc(c1)-c1ccnc3ccc-2nc13

IC50 [1]: 655 nM
SMILES: COc1ncc2cc1NS(=O)(=O)c1cccc(c1)C(=O)NCc1ccc(F)c(c1)-c1ccnc3ccc-2cc13

IC50 [1]: 5.4 nM
SMILES: COc1ncc2cc1NS(=O)(=O)c1cc(c(F)cc1F)C(=O)NCc1cncc(c1)-c1ccnc3ccc-2nc13

IC50 [1]: 249 nM
SMILES: COc1ncc2cc1NS(=O)(=O)c1cccc(c1)C(=O)NCCn1cc(cn1)-c1ccnc3ccc-2cc13

EC50 [5]: 99.4 nM
IC50 [1]: 16.7 nM
IC50 [4]: 3 nM
SMILES: COc1ncc2cc1NS(=O)(=O)c1cccc(c1)C(=O)NCc1cncc(c1)-c1cnc3ccc-2nn13
Ratio IC50 [3]: 5.5
IC50 [2]: > 30000 nM

IC50 [1]: 49 nM
SMILES: COc1ncc2cc1NS(=O)(=O)c1cccc(c1)C(=O)NCc1cncc(c1)-c1ccnc3ccc-2nc13
IC50 [2]: > 30000 nM

bioavailability [6]: 47.6%
remaining at 0.25 h, 0.5 µM [7]: 80%
EC50 [5]: 20.6 nM
Cmax [8]: 1270 ng/mL
IC50 [1]: 4.9 nM
half-life [9]: 2.91 h
IC50 [10]: > 30000 nM
Tmax [11]: 9.6 min
IC50 [12]: > 30000 nM
IC50 [13]: > 30000 nM
clearance [14]: 9 mL/min/kg
AUC(0-inf) [15]: 9200 ng·h/mL
concentration at 8 h [16]: 424 ng/mL
half-life [17]: 5.68 h
Vd [18]: 0.59 L/kg
AUC(0-inf) [19]: 8760 ng·h/mL
remaining at 0.25 h, 0.5 µM [20]: 86%
IC50 [4]: 1.3 nM
IC50 [21]: > 30000 nM
remaining at 0.25 h, 0.5 µM [22]: 76%
IC50 [23]: > 30000 nM
SMILES: COc1ncc2cc1NS(=O)(=O)c1cccc(c1)C(=O)NCc1cncc(c1)-c1ncnc3ccc-2cc13
Ratio IC50 [3]: 3.8
IC50 [2]: > 30000 nM

IC50 [1]: 223 nM
SMILES: COc1ncc2cc1NS(=O)(=O)c1cccc(c1)C(=O)NCc1cccc(c1F)-c1ccnc3ccc-2cc13
